ChEMBL document CHEMBL1153716, “Constrained peptidomimetics reveal detailed geometric requirements of covalent prolyl oligopeptidase inhibitors” (J Med Chem, 2009)
Activity calls are given as the source filed them. No cut-off for these calls is given here.

Columns and labels:
[1] = target: T1, Prolyl endopeptidase (Homo sapiens) (UniProt P48147); test: Inhibition of prolyl oligopeptidase in human astrocyte derived cell extracts assessed as blockade of Z-Gly-Pro-AMC substrate hydrolysis at 100 uM by fluorimetric assay
T1 sequence (whole entry): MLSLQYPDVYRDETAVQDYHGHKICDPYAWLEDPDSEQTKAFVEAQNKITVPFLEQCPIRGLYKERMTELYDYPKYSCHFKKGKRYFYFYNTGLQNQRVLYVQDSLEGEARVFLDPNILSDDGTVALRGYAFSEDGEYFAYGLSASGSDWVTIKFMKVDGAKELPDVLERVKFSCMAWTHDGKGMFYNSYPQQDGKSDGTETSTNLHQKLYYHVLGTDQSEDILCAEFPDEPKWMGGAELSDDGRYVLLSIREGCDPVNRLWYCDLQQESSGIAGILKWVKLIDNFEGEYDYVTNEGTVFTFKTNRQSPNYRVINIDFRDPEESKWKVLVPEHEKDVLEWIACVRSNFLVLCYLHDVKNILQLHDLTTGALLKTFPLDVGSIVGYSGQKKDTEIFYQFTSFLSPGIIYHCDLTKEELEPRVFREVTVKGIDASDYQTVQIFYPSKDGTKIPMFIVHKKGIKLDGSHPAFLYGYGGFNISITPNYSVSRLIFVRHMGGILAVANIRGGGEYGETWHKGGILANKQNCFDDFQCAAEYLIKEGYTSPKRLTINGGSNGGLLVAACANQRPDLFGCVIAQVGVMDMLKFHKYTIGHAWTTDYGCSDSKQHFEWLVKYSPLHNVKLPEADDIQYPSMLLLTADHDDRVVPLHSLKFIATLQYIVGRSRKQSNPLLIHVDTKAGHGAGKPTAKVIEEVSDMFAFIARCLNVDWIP
Summary of the method: (§1)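 Confluent human glioblastoma (LN18, LN229, LNZ308), brain endothelial HCEC, or lung PO03 and skin PG98/5 fibroblasts extracted in PBS with 0.1% Triton X-100. Compound was diluted from methanol stock into water and preincubated 5-10 min at room temperature. Z-Gly-Pro-AMC was then added and read by fluorescence. Duplicate wells.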

[2] = target: T1, Prolyl endopeptidase (Homo sapiens); test: Inhibition of prolyl oligopeptidase in human brain derived endothelial cell extracts assessed as blockade of Z-Gly-Pro-AMC substrate hydrolysis at 100 uM by fluorimetric assay; format: cell-free; summary of the method: as §1
[3] = target: T1, Prolyl endopeptidase (Homo sapiens); test: Inhibition of prolyl oligopeptidase in human fibroblast extracts assessed as blockade of Z-Gly-Pro-AMC substrate hydrolysis at 100 uM by fluorimetric assay; summary of the method: as §1
[4] = target: Dipeptidyl peptidase 4 (Homo sapiens) (UniProt P27487); test: Inhibition of DPP4 in human astrocyte derived cell extracts assessed as blockade of Gly-Pro-AMC substrate hydrolysis at 100 uM by fluorimetric assay
Chain of Dipeptidyl peptidase 4 (Homo sapiens) (P27487 whole entry, looked up): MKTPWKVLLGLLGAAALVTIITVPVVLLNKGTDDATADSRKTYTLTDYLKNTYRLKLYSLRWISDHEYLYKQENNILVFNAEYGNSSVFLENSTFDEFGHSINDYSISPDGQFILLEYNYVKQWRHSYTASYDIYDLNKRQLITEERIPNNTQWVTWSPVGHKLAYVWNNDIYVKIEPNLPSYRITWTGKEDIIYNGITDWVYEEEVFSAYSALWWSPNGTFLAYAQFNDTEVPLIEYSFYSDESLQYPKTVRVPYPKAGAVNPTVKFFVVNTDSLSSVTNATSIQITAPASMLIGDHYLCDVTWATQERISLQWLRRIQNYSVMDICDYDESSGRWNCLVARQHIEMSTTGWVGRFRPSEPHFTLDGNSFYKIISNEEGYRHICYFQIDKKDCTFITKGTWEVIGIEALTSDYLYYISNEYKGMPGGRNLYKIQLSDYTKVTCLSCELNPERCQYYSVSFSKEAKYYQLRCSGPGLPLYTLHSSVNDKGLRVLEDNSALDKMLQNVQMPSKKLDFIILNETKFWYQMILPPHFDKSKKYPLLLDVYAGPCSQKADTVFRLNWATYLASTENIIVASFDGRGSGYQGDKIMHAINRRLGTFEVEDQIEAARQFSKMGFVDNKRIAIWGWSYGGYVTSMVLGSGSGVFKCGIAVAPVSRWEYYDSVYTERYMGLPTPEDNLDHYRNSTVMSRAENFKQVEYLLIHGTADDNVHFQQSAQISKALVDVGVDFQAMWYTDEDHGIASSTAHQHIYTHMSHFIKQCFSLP
Summary of the method: (§2)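 Confluent human cells (glioblastoma LN18, LN229, LNZ308; brain endothelial HCEC; lung PO03 or skin PG98/5 fibroblasts) grown in DMEM with 4.5 g/L glucose and 10% FCS, then lysed in PBS (pH 7.2-7.4) containing 0.1% Triton X-100. Compound was diluted from methanol stock into water and preincubated 5-10 min at room temperature. Gly-Pro-AMC was then added. Duplicate wells.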

[5] = target: Dipeptidyl peptidase 4 (Homo sapiens) (UniProt P27487); test: Inhibition of DPP4 in human brain derived endothelial cell extracts assessed as blockade of Gly-Pro-AMC substrate hydrolysis at 100 uM by fluorimetric assay; format: cell-free; summary of the method: as §2
[6] = target: T1, Prolyl endopeptidase (Homo sapiens); test: Inhibition of prolyl oligopeptidase in intact human astrocyte derived cells assessed as blockade of Z-Gly-Pro-AMC substrate hydrolysis at 100 uM by fluorimetric assay
Summary of the method: (§3)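 Intact confluent human glioblastoma (LN18, LN229, LNZ308), brain endothelial HCEC, or lung PO03 and skin PG98/5 fibroblast monolayers in PBS (pH 7.2-7.4), cells grown beforehand in DMEM with 10% FCS. Compound was diluted from methanol stock into water and preincubated 5-10 min at room temperature. Z-Gly-Pro-AMC was then added and read fluorimetrically. Duplicate wells.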

[7] = target: T1, Prolyl endopeptidase (Homo sapiens); test: Inhibition of prolyl oligopeptidase in intact human brain derived endothelial cells assessed as blockade of Z-Gly-Pro-AMC substrate hydrolysis at 100 uM by fluorimetric assay; format: cell-based; conditions: Endothelial cell; summary of the method: as §3
[8] = target: T1, Prolyl endopeptidase (Homo sapiens); test: Inhibition of prolyl oligopeptidase in intact human fibroblasts assessed as blockade of Z-Gly-Pro-AMC substrate hydrolysis at 100 uM by fluorimetric assay; summary of the method: as §3
[9] = target: Dipeptidyl peptidase 4 (Homo sapiens) (UniProt P27487); test: Inhibition of DPP4 in intact human astrocyte derived cells assessed as blockade of Gly-Pro-AMC substrate hydrolysis at 100 uM by fluorimetric assay
Summary of the method: (§4)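 Confluent intact human glioblastoma (LN18, LN229, LNZ308), brain endothelial HCEC, or lung PO03 and skin PG98/5 fibroblast monolayers kept in PBS (pH 7.2-7.4) without detergent. Compound was diluted from methanol stock into water and preincubated 5-10 min at room temperature. Gly-Pro-AMC was then added and hydrolysis read by fluorescence. Duplicate wells.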

[10] = target: Dipeptidyl peptidase 4 (Homo sapiens) (UniProt P27487); test: Inhibition of DPP4 in intact human brain derived endothelial cells assessed as blockade of Gly-Pro-AMC substrate hydrolysis at 100 uM by fluorimetric assay; format: cell-based; conditions: Endothelial cell; summary of the method: as §4
[11] = target: Dipeptidyl peptidase 4 (Homo sapiens) (UniProt P27487); test: Inhibition of DPP4 in intact human fibroblasts assessed as blockade of Gly-Pro-AMC substrate hydrolysis at 100 uM by fluorimetric assay; summary of the method: as §4
[12] = target: Dipeptidyl peptidase 4 (Homo sapiens) (UniProt P27487); test: Inhibition of DPP4 in human fibroblast extracts assessed as blockade of Gly-Pro-AMC substrate hydrolysis at 100 uM by fluorimetric assay; summary of the method: as §2

| Structure (SMILES) | inhibition [1] | inhibition [2] | inhibition [3] | inhibition [4] | inhibition [5] | inhibition [6] | inhibition [7] | inhibition [8] | inhibition [9] | inhibition [10] | inhibition [11] | inhibition [12] |
| --- | --- | --- | --- | --- | --- | --- | --- | --- | --- | --- | --- | --- |
| N#C[C@@H]1CCCN1 | inactive | inactive | inactive | inactive | inactive | inactive | inactive | inactive | inactive | inactive | inactive | – |
| C[C@@H](NC(=O)OCc1ccccc1)C(=O)N1CCC[C@H]1C#N | – | – | – | inactive | inactive | – | – | – | inactive | inactive | inactive | inactive |
| COC(=O)[C@@H]1CS[C@H]2C[C@H](NC(=O)OCc3ccccc3)C(=O)N21 | 10% | inactive | 10% | inactive | inactive | inactive | inactive | 10% | inactive | inactive | inactive | inactive |
| N#C[C@@H]1CCCN1C(=O)CNC(=O)OCc1ccccc1 | – | – | – | inactive | inactive | – | – | – | inactive | inactive | inactive | inactive |
| N#C[C@@H]1CO[C@H]2C[C@@H](NC(=O)OCc3ccccc3)C(=O)N12 | inactive | inactive | 10% | inactive | inactive | inactive | inactive | 10% | inactive | inactive | inactive | inactive |
| N#C[C@@H]1CCCN1C(=O)OCc1ccccc1 | inactive | 10% | inactive | inactive | inactive | inactive | inactive | 10% | inactive | inactive | inactive | inactive |
| N#CC1CCSC2CC(NC(=O)OCc3ccccc3)C(=O)N12 (racemic) | inactive | inactive | 10% | inactive | inactive | inactive | inactive | inactive | inactive | inactive | inactive | inactive |
| NC(=O)[C@@H]1CS[C@H]2C[C@H](NC(=O)OCc3ccccc3)C(=O)N21 | inactive | inactive | inactive | inactive | inactive | inactive | inactive | inactive | inactive | inactive | inactive | inactive |
| C[C@H](NC(=O)OCc1ccccc1)C(=O)N1CCC[C@H]1C#N | – | – | – | inactive | inactive | – | – | – | inactive | inactive | inactive | inactive |
| N#C[C@H]1CCCN1C(=O)CNC(=O)OCc1ccccc1 | – | – | – | inactive | inactive | – | – | – | inactive | inactive | inactive | inactive |
